This is an account of results in ChEMBL document CHEMBL4619773, “Chemoreactive-Inspired Discovery of Influenza A Virus Dual Inhibitor to Block Hemagglutinin-Mediated Adsorption and Membrane Fusion” (J Med Chem, 2020).

Activity calls are given as the source filed them. The calls are words filed in the database; no cut-off is given here. Some results are limits rather than exact numbers.

A short description of series [1]: Selectivity index, ratio of CC50 for cytotoxicity in dog MDCK cells assessed as reduction in cell viability incubated for 48 hrs by crystal violet staining based assay to […] in dog MDCK cells assessed as reduction in cell viability incubated for 48 hrs by crystal violet staining based assay.
Series [2] has as its system Influenza A virus. Nature of the series: Antiviral activity against Influenza A virus (A/Puerto Rico/8/1934(H1N1)) infected in MDCK cells assessed as inhibition of virus-induced cytopathic effect incubated for 48 hrs by crystal violet staining based assay. Type of series: functional, organism-based. A digest of the protocol:
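MDCK cells were infected at MOI 0.1, the inoculum was removed, and compounds were added in triplicate. After 48 h the cells were fixed in 4% formaldehyde (20 min, RT) and stained with 0.1% crystal violet (30 min). Dye was solubilized in methanol and read at 570 nm.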
A general note: Damage to the host cells serves as the signal in cytopathic effect assays.

The target of series [3] is Hemagglutinin (Influenza A virus (A/Puerto Rico/8/1934(H1N1)), UniProt P03452). In words: Binding affinity to Influenza A virus (A/Puerto Rico/8/1934(H1N1)) Hemagglutinin at 1.5625 to 50 uM by SPR assay. A digest of the protocol:
(§1)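 HA protein was immobilized on CM5 chips. Compound (50, […], 12.5, 6.25, 3.125, 1.5625 µM) was injected for 2 min, followed by a 10-min PBST wash and regeneration with 2 mM NaOH for 30 s. Runs were at 25 °C with 2 µl/s flow, using a blank HA-free reference channel. KD was obtained from kinetic fitting.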
On the technique in general: In SPR one partner is held on a chip, and binding of the other changes the refractive index at the surface.

In series [4] the test system is Influenza A virus (A/Aichi/2/1968(H3N2)). In words: Binding affinity to Influenza A virus (A/Aichi/2/1968(H3N2)) Hemagglutinin at 1.5625 to 50 uM by SPR assay. A digest of the protocol: as §1
Series [5] can be described thus: Cytotoxicity in dog MDCK cells assessed as reduction in cell viability incubated for 48 hrs by crystal violet staining based assay. Further details: species or system Canis lupus familiaris.
Series [6] relates to Influenza A virus. In words: Antiviral activity against Influenza A virus (A/Puerto Rico/8/1934(H1N1)) infected in Kunming mouse assessed as mouse survival at 10 mg/kg/day, po starting 4 hrs after viral challenge and continued for 7 days by plaque assay. Type of series: functional. A digest of the protocol:
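Groups of 10 female Kunming mice were infected intranasally with PR8 (1000 PFU/mouse) on day 0 and dosed once daily for seven days. Weight and clinical signs were recorded daily. Mice losing more than 25% of pre-infection weight were scored dead and euthanized; survivors were killed on day 14.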

For series [7], the system named is Influenza A virus. In words: Antiviral activity against Influenza A virus (A/Puerto Rico/8/1934(H1N1)) infected in Kunming mouse assessed as decrease in lung TNFalpha level at 10 mg/kg/day, po starting 4 hrs after viral challenge and continued for 4 days by ELISA. Type of series: functional, organism-based. A digest of the protocol:
(§2)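 Four-week-old female Kunming mice received PR8 intranasally (500 PFU/mouse in 40 µL PBS) and were then dosed once daily orally or intranasally. Lungs were collected on day 4, and TNF-α and IL-6 in lung tissue were measured by ELISA.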

In series [8] the test system is Influenza A virus. In words: Antiviral activity against Influenza A virus (A/Puerto Rico/8/1934(H1N1)) infected in Kunming mouse assessed as decrease in lung IL6 level at 10 mg/kg/day, po starting 4 hrs after viral challenge and continued for 4 days by ELISA. In kind it is functional, organism-based. A digest of the protocol: as §2
A general note: In an ELISA, binding on a coated surface is turned into a signal by an enzyme label.

Sequence of Hemagglutinin (Influenza A virus (A/Puerto Rico/8/1934(H1N1)), UniProt P03452) (P03452 whole entry): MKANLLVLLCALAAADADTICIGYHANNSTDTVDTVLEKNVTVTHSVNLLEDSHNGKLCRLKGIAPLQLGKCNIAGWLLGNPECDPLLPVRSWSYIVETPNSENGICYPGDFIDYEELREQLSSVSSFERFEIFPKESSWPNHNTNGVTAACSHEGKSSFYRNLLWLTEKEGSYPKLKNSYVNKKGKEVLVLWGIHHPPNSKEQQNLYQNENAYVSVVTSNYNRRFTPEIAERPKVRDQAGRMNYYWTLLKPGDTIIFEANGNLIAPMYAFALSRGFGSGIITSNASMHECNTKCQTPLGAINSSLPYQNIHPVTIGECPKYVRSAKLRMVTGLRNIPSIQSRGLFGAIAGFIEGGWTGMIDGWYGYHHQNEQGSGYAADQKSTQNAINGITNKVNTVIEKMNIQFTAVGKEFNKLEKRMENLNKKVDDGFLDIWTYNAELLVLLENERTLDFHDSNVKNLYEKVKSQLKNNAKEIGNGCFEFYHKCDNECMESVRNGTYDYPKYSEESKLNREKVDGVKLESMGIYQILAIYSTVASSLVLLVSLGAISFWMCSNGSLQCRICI

Regarding `NC(=O)c1ncn([C@@H]2O[C@H](CO)[C@@H](O)[C@H]2O)n1` [RIBAVIRIN], the “Ratio CC50/IC50” value in series [1] came out at 20.8. For the same molecule, in the series on Influenza A virus [2], the 50% inhibitory concentration (IC50) worked out at 98.3 µM. For the molecule `CC(=O)c1cc(C)c(O)c(Cc2[nH]c3cccc(Br)c3c2Cc2c(O)c(C)cc(C(C)=O)c2O)c1O`, the IC50 in the series on Influenza A virus [2] was more than 100 µM. Consider `CCOC(=O)c1c(CSc2ccccc2)n(C)c2cc(Br)c(O)c(CN(C)C)c12` [UMIFENOVIR], for which the “Ratio CC50/IC50” value in series [1] stood at 10.4. The Kd in series [3] (read-out: Kd) stood at 11.1 µM. In addition, in the series with Influenza A virus [2], the half-maximal inhibitory concentration (IC50) came out at 32.5 µM. The result in series [4] was Active. For `CC(=O)c1cc(C)c(O)c(Cc2c[nH]c3ccccc23)c1O`, in series [3], the dissociation constant Kd result is recorded as “Not Active”.

In the case of `CC(=O)NC1[C@H]([C@H](O)[C@H](O)CO)O[C@@](O[C@H]2[C@@H](O)[C@@H](CO)O[C@@H](O[C@@H]([C@H](O)[C@@H](O)C=O)[C@H](O)CO)[C@@H]2O)(C(=O)O)C[C@@H]1O` (stereo not given in full), the dissociation constant (Kd) in series [3] (read-out: Kd) was 4.5 µM. In addition, the outcome in series [4] was Active. As to `CC(=O)c1cc(C)c(O)c(Cc2[nH]c3ccc(C)cc3c2Cc2c(O)c(C)cc(C(C)=O)c2O)c1O`, the “Ratio CC50/IC50” value in series [1] is reported as 17.1. Also, in series [5], the CC50 at 48 h stood at 681 µM. Besides, in the series on Influenza A virus [2], the IC50 was found to be 39.8 µM.

As for `CCOC(=O)C1=C[C@@H](OC(CC)CC)[C@H](NC(C)=O)[C@@H](N)C1` [OSELTAMIVIR], the survival at 10 mg/kg/day with Influenza A virus [6] came to 100%. Also, the result in the series with Influenza A virus [7] and in the series with Influenza A virus [8] was Active. Turning to `CC(=O)c1cc(C)c(O)c(Cc2c(Cc3c(O)c(C)cc(C(C)=O)c3O)n(Cc3c(O)c(C)cc(C(C)=O)c3O)c3ccccc23)c1O`, the IC50 in the series on Influenza A virus [2] is more than 100 µM. Still for that read-out and setting: next, `CC(=O)c1cc(C)c(O)c(CNc2cc(C(F)(F)F)cc(C(F)(F)F)c2)c1O`: more than 100 µM; `CC(=O)c1cc(C)c(O)c(Cc2cn(Cc3c(O)c(C)cc(C(C)=O)c3O)c3cccc(Br)c23)c1O`: more than 100 µM. In the case of `CC(=O)c1cc(C)c(O)c(Cc2c(Cc3c(O)c(C)cc(C(C)=O)c3O)n(Cc3c(O)c(C)cc(C(C)=O)c3O)c3cccc(Br)c23)c1O`, the IC50 in the series on Influenza A virus [2] was more than 100 µM.

A word on the IC50: it is the concentration that inhibits the measured activity by half. Broadly, the Kd is the constant that tells how readily two partners part at equilibrium. One may read the CC50 as the concentration at which the toxic effect on the cells reaches its halfway point.
